This passage reports IC50 results from ChEMBL document CHEMBL2311485, “Chemical and microbial semi-synthesis of tetrahydroprotoberberines as inhibitors on tissue factor procoagulant activity” (Bioorg Med Chem, 2013).

One may read the IC50 as the concentration needed to halve the response being measured.

The target in this test is Tissue factor (Homo sapiens, UniProt P13726). Put plainly: Inhibition of tissue factor procoagulant activity in LPS-stimulated human THP1 cells preincubated for 1 hr before LPS addition measured after 5 hrs. It is filed as cell-based, THP-1. The gist of the method:
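THP-1 cells grown in RPMI-1640 with 10% heat-inactivated FCS, 37 °C, 5% CO2. Cells at 1 × 10⁶/mL pretreated 1 h with compound or 0.1% DMSO vehicle, then given 500 ng/mL LPS for 5 h. Cells were pelleted, resuspended, frozen/thawed three times, and the lysate incubated with prothrombin complex plus CaCl₂ (pH 7.3) 15 min at 37 °C. Factor Xa chromogenic substrate (0.5 mM) with EDTA was added and A405 read.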

Molecules are shown by their SMILES.

Sequence of Tissue factor (P13726 whole entry): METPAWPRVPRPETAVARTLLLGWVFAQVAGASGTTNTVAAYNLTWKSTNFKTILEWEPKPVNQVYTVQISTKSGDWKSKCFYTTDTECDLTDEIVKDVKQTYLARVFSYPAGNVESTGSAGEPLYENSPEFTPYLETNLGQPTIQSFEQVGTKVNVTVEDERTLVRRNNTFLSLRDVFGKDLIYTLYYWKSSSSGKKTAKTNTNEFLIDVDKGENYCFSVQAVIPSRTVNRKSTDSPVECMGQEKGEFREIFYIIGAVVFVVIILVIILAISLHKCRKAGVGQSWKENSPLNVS

For `COc1cc2c(cc1O)[C@@H]1Cc3ccc(O)c(OC)c3CN1CC2` [STEPHOLIDINE], it took 0.105 µM to reach half-maximal inhibition (IC50). In other words, the sub-micromolar range.
